Measurements from different studies.
Target: Vascular endothelial growth factor receptor 3 (FLT4, Homo sapiens, UniProt P35916)

Compound	assay	conditions	measurement	value
CCOc1cc(-c2nncn2C)ccc1Nc1ncc2cc(C)nc(NCC(C)(C)C)c2n1	enzyme activity, inhibitor, FRET	1 µM	inhibition	23%
O=C(N[C@H]1CCCCC/C=C\C2C[C@@]2(C(=O)O)NC(=O)[C@@H]2C[C@@H](Oc3ccncc3)CN2C1=O)OC1CCCC1 (some centres unmarked)	cell-free assay, competition with immobilised ligand	1 µM	remaining binding	93%
CCCOc1ccc(OC)c(F)c1C(=O)c1ccc(C(=O)N[C@@H]2CNC[C@H]2NC(=O)c2ccc3[nH]ncc3c2)cc1	enzyme activity, inhibitor	10 µM	remaining activity	8%
COc1cc2c(Nc3ccc(Br)cc3F)ncnc2cc1OCC1CCN(C)CC1	cell-free assay	0.5 µM	remaining signal	16.1%
CN(C(=O)c1ccccc1)c1cc(N(C)c2ccc3c(c2)CCc2ccc(C(=O)NCCN4CCOCC4)cc2C3=O)ccc1F	cell-free assay, competition with immobilised ligand	1 µM	remaining binding	87%
COc1cc(Cl)c(C(=O)N[C@@H](CN[C@H]2CC[C@@H](N)CC2)Cc2ccc(C#N)cc2)cc1-c1ccc(CN[C@H](C)c2ccc(C)cc2)o1	enzyme activity, inhibitor	1 µM	remaining activity	93%
O=C1Nc2ccc(Cl)cc2C1=Cc1cc(Cl)c(O)c(Cl)c1	cell-free assay	0.5 µM	remaining signal	87.3%
COc1cc2nccc(Oc3ccc(NC(=O)c4c5n(n(-c6ccc(F)cc6)c4=O)CCCC5)cc3)c2cc1OC	enzyme activity, inhibitor	0.1 µM	inhibition	47%
CC(C)(O)[C@H]1CC[C@H](Nc2ccc3ncc(-c4cccc(C(F)(F)F)c4)n3n2)CC1	enzyme activity, inhibitor	1 µM	remaining activity	83.5%
COc1cc2ncnc(Nc3ccc(Oc4ccccc4)cc3C)c2cc1OC	enzyme activity, inhibitor	1 µM	inhibition	17%
CCCCN(CCCC)C(=O)CN1C[C@H](c2cc(OC)c3c(c2)OCO3)[C@@H](C(=O)O)[C@@H]1CC(C)(C)CCC	cell-free assay, competition with immobilised ligand	1 µM	remaining binding	100%
Clc1ccc(Nc2nnc(Cc3ccncc3)c3ccccc23)cc1	cell-free assay	0.5 µM	remaining signal	62.8%
CCN(CC)c1ccc(C2=NNC(=O)CC2C)cc1[N+](=O)[O-] (centres unmarked)	enzyme activity, inhibitor	10 µM	remaining activity	111%
O=C(O)c1cc(-c2ccc(C3CCNCC3)cc2)c2ccc(-c3ccc(C(F)(F)F)cc3)cc2c1	cell-free assay, competition with immobilised ligand	1 µM	remaining binding	100%
Cc1ccc(C(=O)Nc2ccc(CN3CCN(C)CC3)c(C(F)(F)F)c2)cc1C#Cc1cnc2cccnn12	cell-free assay	23.5 nM	remaining signal	35%
COc1ccc(COc2ccc(Cc3cnc(N)nc3N)cc2OC)cc1	cell-free assay	0.5 µM	remaining signal	105%
C[C@@H]1CN(c2cc(-c3n[nH]c4ccc(OC5(C)CC5)cc34)ncn2)C[C@H](C)O1	cell-free assay, competition with immobilised ligand	0.1 µM	remaining binding	100%
O=C(Nc1cnn(-c2csc(C(=O)NC3COC3)c2)c1)Nc1c(F)cccc1Cl	enzyme activity, inhibitor	5 µM	remaining activity	86.2%
O=C(Nc1cccnn1)N1CCC(=Cc2cccc(Oc3ccc(C(F)(F)F)cn3)c2)CC1	cell-free assay, competition with immobilised ligand	1 µM	remaining binding	80%
CCCS(=O)(=O)Nc1ccc(F)c(C(=O)c2c[nH]c3ncc(-c4ccc(Cl)cc4)cc23)c1F	enzyme activity, inhibitor	1 µM	inhibition	< 10%
